Test results reported in ChEMBL document CHEMBL3045116, “Synthesis and biological evaluation of 2-(5-substituted-1-((diethylamino)methyl)-2-oxoindolin-3-ylidene)-N-substituted-hydrazinecarbothioamides” (Med Chem Res, 2013).

What was measured:
[1] = tested on: Influenza B virus; experiment: Antiviral activity against Influenza B virus infected in MDCK cells assessed as reduction of virus-induced cytopathic effect after 3 days by colorimetric formazan-based MTS assay; format: functional, organism-based; details: 72 h
Outline: (§1)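 Confluent cell monolayers were infected with 100 CCID50 of virus, and serial dilutions of compound were added at the time of infection.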

[2] = tested on: Influenza A virus H3N2; experiment: Antiviral activity against Influenza A virus H3N2 infected MDCK cells assessed as reduction of virus-induced cytopathic effect after 3 days by colorimetric formazan-based MTS assay; format: functional, organism-based; details: 72 h; outline: as §1
[3] = tested on: Human alphaherpesvirus 1; experiment: Antiviral activity against Human herpesvirus 1 strain KOS infected human HEL cells assessed as reduction of virus-induced cytopathic effect after 3 days by colorimetric formazan-based MTS assay; format: functional, organism-based; details: Human alphaherpesvirus 1, KOS, 72 h; outline: as §1
[4] = tested on: Felid alphaherpesvirus 1; experiment: Antiviral activity against Felid herpesvirus 1 infected cat CRFK cells assessed as reduction of virus-induced cytopathic effect after 3 days by colorimetric formazan-based MTS assay; format: functional, organism-based; details: Felid alphaherpesvirus 1, CRFK, 72 h
Outline: (§2)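 Cells grown to confluency in 96-well plates ([…], Vero for lines 9–10) were infected with 100 CCID50 of virus, and serial compound dilutions were added at infection. Plates were incubated at 37 °C for 3 days, until complete CPE appeared in untreated virus controls.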

[5] = tested on: Feline infectious peritonitis virus; experiment: Antiviral activity against Feline Infectious peritonitis virus infected cat CRFK cells assessed as reduction of virus-induced cytopathic effect after 3 days by colorimetric formazan-based MTS assay; format: functional, organism-based; details: Alphacoronavirus 1, CRFK, 72 h; outline: as §1
[6] = Cytotoxicity against Felis catus (cat) CRFK cells assessed as change in cellular morphology; format: cell-based; details: crfk
Outline: (§3)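 Uninfected cells were exposed to compound in parallel with the antiviral cultures. The read-out is the minimum cytotoxic concentration that causes a microscopically detectable alteration of normal cell morphology.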

[7] = Inhibition of beta lactamase assessed as increase in time taken for iodine decolorization relative to control; set-up: concentration or dose not given beside the values; details: concentration not given here
[8] = Inhibition of beta lactamase assessed as time for decolorization of iodine (reference value: 79.5 secs)
[9] = tested on: CCRF-CEM; experiment: Cytotoxicity against Homo sapiens (human) CEM cells assessed as growth inhibition after 72 hr by coulter counter analysis; format: functional, cell-based
Outline: (§4)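 Cells in growth medium were allowed to proliferate with variable compound amounts at 37 °C in a humidified CO2 atmosphere. Incubation ran 48 h for L1210, 72 h for CEM and 96 h for HeLa. Cells were then counted with a Coulter counter.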

[10] = tested on: L1210; experiment: Cytotoxicity against Mus musculus (mouse) L1210 cells assessed as growth inhibition after 48 hr by coulter counter analysis; format: functional, cell-based; details: L1210, 48 h; outline: as §4
[11] = tested on: Influenza A virus; experiment: Antiviral activity against Unidentified Influenza A virus (H1N1) infected MDCK cells assessed as reduction of virus-induced cytopathic effect after 3 days by colorimetric formazan-based MTS assay; format: functional, organism-based; details: 72 h; outline: as §1
[12] = (§5) Cytotoxicity against MDCK cells assessed as change in cellular morphology; format: cell-based, Canis lupus familiaris; details: dog, MDCK cells; outline: as §3
[13] = tested on: MDCK; experiment: as §5; format: cell-based, Canis lupus familiaris; details: dog, mdck; outline: as §3
[14] = tested on: Punta Toro virus; experiment: Antiviral activity against Punta Toro virus infected in African green monkey Vero cells assessed as reduction of virus-induced cytopathic effect after 3 days by colorimetric formazan-based MTS assay; format: functional, organism-based; details: 72 h; outline: as §1
[15] = tested on: Coxsackievirus B4; experiment: Antiviral activity against Human coxsackievirus B4 infected African green monkey Vero cells assessed as reduction of virus-induced cytopathic effect after 3 days by colorimetric formazan-based MTS assay; format: functional, organism-based; details: Enterovirus B, 72 h; outline: as §1
[16] = tested on: Respirovirus muris; experiment: Antiviral activity against Sendai virus infected African green monkey Vero cells assessed as reduction of virus-induced cytopathic effect after 3 days by colorimetric formazan-based MTS assay; format: functional, organism-based; details: 72 h
[17] = tested on: Mammalian orthoreovirus 1; experiment: Antiviral activity against Mammalian orthoreovirus 1 infected African green monkey Vero cells assessed as reduction of virus-induced cytopathic effect after 3 days by colorimetric formazan-based MTS assay; format: functional, organism-based; details: Mammalian orthoreovirus 1, Vero, 72 h; outline: as §2
[18] = tested on: Human respirovirus 3; experiment: Antiviral activity against Human parainfluenza virus 3 infected African green monkey Vero cells assessed as reduction of virus-induced cytopathic effect after 3 days by colorimetric formazan-based MTS assay; format: functional, organism-based; details: Human respirovirus 3, Vero, 72 h; outline: as §2
[19] = Cytotoxicity against Chlorocebus aethiops (African green monkey) Vero cells assessed as change in cellular morphology; format: cell-based; details: chlorocebus sabaeus
[20] = tested on: Respiratory syncytial virus; experiment: Antiviral activity against Respiratory syncytial virus infected human HeLa cells assessed as reduction of virus-induced cytopathic effect after 3 days by colorimetric formazan-based MTS assay; format: functional, organism-based; details: 72 h; outline: as §1
[21] = tested on: Vesicular stomatitis virus; experiment: Antiviral activity against Vesicular stomatitis virus infected human HeLa cells assessed as reduction of virus-induced cytopathic effect after 3 days by colorimetric formazan-based MTS assay; format: functional, organism-based; details: 72 h; outline: as §1
[22] = tested on: Coxsackievirus B4; experiment: Antiviral activity against Human coxsackievirus B4 infected human HeLa cells assessed as reduction of virus-induced cytopathic effect after 3 days by colorimetric formazan-based MTS assay; format: functional, organism-based; details: Enterovirus B, 72 h; outline: as §1
[23] = (§6) Cytotoxicity against Homo sapiens (human) HeLa cells assessed as change in cellular morphology; format: cell-based; details: HeLa cells; outline: as §3
[24] = tested on: HeLa; experiment: as §6; format: cell-based; details: hela; outline: as §3
[25] = tested on: Human alphaherpesvirus 1; experiment: Antiviral activity against acyclovir-resistant thymidine kinase negative Human herpesvirus 1 strain KOS infected human HEL cells assessed as reduction of virus-induced cytopathic effect after 3 days by colorimetric formazan-based MTS assay; format: functional, organism-based; details: Human alphaherpesvirus 1, KOS, 72 h; outline: as §1
[26] = tested on: Vesicular stomatitis virus; experiment: Antiviral activity against Vesicular stomatitis virus infected human HEL cells assessed as reduction of virus-induced cytopathic effect after 3 days by colorimetric formazan-based MTS assay; format: functional, organism-based; details: 72 h; outline: as §1
[27] = tested on: Vaccinia virus; experiment: Antiviral activity against Vaccinia virus infected human HEL cells assessed as reduction of virus-induced cytopathic effect after 3 days by colorimetric formazan-based MTS assay; format: functional, organism-based; details: Orthopoxvirus vaccinia, 72 h; outline: as §1
[28] = tested on: Human alphaherpesvirus 2; experiment: Antiviral activity against Human herpesvirus 2 strain G infected human HEL cells assessed as reduction of virus-induced cytopathic effect after 3 days by colorimetric formazan-based MTS assay; format: functional, organism-based; details: Human alphaherpesvirus 2, strain G, 72 h; outline: as §1
[29] = Cytotoxicity against Homo sapiens (human) HEL cells assessed as change in cellular morphology; format: cell-based
[30] = tested on: Candida albicans; experiment: Antifungal activity against Candida albicans assessed as growth inhibition at 50 ug/ml by cup-plate method (reference value: 8 to 10 mm); format: functional; details: read-out: DIZ
[31] = tested on: Aspergillus niger; experiment: Antifungal activity against Aspergillus niger assessed as growth inhibition at 50 ug/ml by cup-plate method (reference value: 8 to 10 mm); format: functional; details: read-out: DIZ
[32] = tested on: Salmonella typhi; experiment: Antibacterial activity against Salmonella enterica subsp. enterica serovar Typhi assessed as growth inhibition at 50 ug/ml by cup-plate method (reference value: 8 to 10 mm); format: functional; details: read-out: DIZ
[33] = tested on: Proteus vulgaris; experiment: Antibacterial activity against Proteus vulgaris assessed as growth inhibition at 50 ug/ml by cup-plate method (reference value: 8 to 10 mm); format: functional; details: read-out: DIZ
[34] = tested on: Escherichia coli; experiment: Antibacterial activity against Escherichia coli assessed as growth inhibition at 50 ug/ml by cup-plate method (reference value: 8 to 10 mm); format: functional; details: read-out: DIZ
[35] = tested on: Bacillus subtilis; experiment: Antibacterial activity against Bacillus subtilis assessed as growth inhibition at 50 ug/ml by cup-plate method (reference value: 8 to 10 mm); format: functional; details: read-out: DIZ
[36] = tested on: Klebsiella pneumoniae; experiment: Antibacterial activity against Klebsiella pneumoniae assessed as growth inhibition at 50 ug/ml by cup-plate method (reference value: 8 to 10 mm); format: functional; details: read-out: DIZ
[37] = tested on: Staphylococcus aureus; experiment: Antibacterial activity against Staphylococcus aureus assessed as growth inhibition at 50 ug/ml by cup-plate method (reference value: 8 to 10 mm); format: functional; details: read-out: DIZ

| Structure (SMILES) | EC50 [1] [µM] | EC50 [2] [µM] | EC50 [3] [µM] | EC50 [4] [µM] | EC50 [5] [µM] | CC50 [6] [µM] | inhibition [7] [%] | TIME [8] [h] | IC50 [9] [µM] | IC50 [10] [µM] | EC50 [11] [µM] | MCC [12] [nM] | CC50 [13] [µM] | EC50 [14] [µM] | EC50 [15] [µM] | EC50 [16] [µM] | EC50 [26] [µM] | EC50 [27] [µM] | EC50 [28] [µM] | MCC [29] [µM] | further results |
| --- | --- | --- | --- | --- | --- | --- | --- | --- | --- | --- | --- | --- | --- | --- | --- | --- | --- | --- | --- | --- | --- |
| CCN(CC)CN1C(=O)/C(=N/NC(=S)Nc2ccccc2)c2ccccc21 | > 0.16 | > 0.16 | 20 | > 20 | > 20 | 32.3 | 50.2 | 0.0443 | 11 | 13 | > 0.16 | 800 | 1.6 | > 20 | > 20 | > 20 | > 100 | 20 | 15 | > 100 | EC50 [17]: > 20 µM; EC50 [18]: > 20 µM; MCC [19]: 100 µM; EC50 [20]: > 20 µM; EC50 [21]: > 20 µM; EC50 [22]: > 20 µM; MCC [23]: ≥ 20 µM; CC50 [24]: 10.8 µM; EC50 [25]: > 100 µM; zone of inhibition at 50 µg/mL [30]: 21 mm; zone of inhibition at 50 µg/mL [31]: 21 mm; zone of inhibition at 50 µg/mL [32]: 21 mm; zone of inhibition at 50 µg/mL [33]: 21 mm; zone of inhibition at 50 µg/mL [34]: 11 mm; zone of inhibition at 50 µg/mL [35]: 11 mm; zone of inhibition at 50 µg/mL [36]: 11 mm; zone of inhibition at 50 µg/mL [37]: 11 mm |
| CCN(CC)CN1C(=O)/C(=N/NC(=S)Nc2ccc(C)cc2)c2ccccc21 | > 0.16 | > 0.16 | 14 | > 0.8 | > 0.8 | 3.8 | 45.5 | 0.0405 | 12 | 29 | > 0.16 | 800 | 0.2 | > 20 | > 20 | > 20 | > 20 | 11 | 12 | 100 | EC50 [17]: > 20 µM; EC50 [18]: > 20 µM; MCC [19]: 100 µM; EC50 [20]: > 20 µM; EC50 [21]: > 20 µM; EC50 [22]: > 20 µM; MCC [23]: ≥ 20 µM; CC50 [24]: 10.7 µM; EC50 [25]: ≥ 20 µM; zone of inhibition at 50 µg/mL [30]: 11 mm; zone of inhibition at 50 µg/mL [31]: 11 mm; zone of inhibition at 50 µg/mL [32]: 21 mm; zone of inhibition at 50 µg/mL [33]: 11 mm; zone of inhibition at 50 µg/mL [34]: 21 mm; zone of inhibition at 50 µg/mL [35]: 21 mm; zone of inhibition at 50 µg/mL [36]: 11 mm; zone of inhibition at 50 µg/mL [37]: 21 mm |
| Nc1nc2c(ncn2COCCO)c(=O)[nH]1 [ACYCLOVIR] |  |  |  |  |  |  |  |  |  |  |  |  |  |  |  |  | > 250 | > 250 | 0.7 | > 250 |  |
